Measured values gathered from unrelated publications.
Compare with care: the assays were run in different laboratories.
HTR5A: 5-hydroxytryptamine receptor 5A (HTR5A, Homo sapiens, UniProt P47898)
PIK3CD: Phosphatidylinositol 4,5-bisphosphate 3-kinase catalytic subunit delta isoform (PIK3CD, Homo sapiens, UniProt O00329)
DRD4: D(4) dopamine receptor (DRD4, Homo sapiens, UniProt P21917)
GRM8: Metabotropic glutamate receptor 8 (GRM8, Homo sapiens, UniProt O00222)

| Compound | target | read-out | mode | technique | quantity | value |
| --- | --- | --- | --- | --- | --- | --- |
| CC[C@@H]1C(=O)OC[C@@H]1Cc1cncn1C | Cytochrome P450 2E1 (CYP2E1, Homo sapiens, UniProt P05181) | binding | – | – | Kd | 26500 nM |
| CS(=O)(=O)C1(CNCc2cccc3cccnc23)CC1 | HTR5A | ligand displacement | – | radioligand | Ki | 41.7 nM |
| CCC(=O)N1CCC(C(=O)N(C)CC(=O)N2CCN(c3nc(-c4cnc(N)nc4C(F)F)nc(N4CCOCC4)n3)CC2)CC1 | PIK3CD | binding | – | competition with immobilised ligand | Kd | 4.9 nM |
| CCCCCCCNCCCc1ccc([N+](=O)[O-])cc1 | DRD4 | ligand displacement | – | radioligand | Ki | 240 nM |
| CS(=O)(=O)C1(CNCc2ccc(Cl)c3cccnc23)CC1 | HTR5A | ligand displacement | – | radioligand | Ki | 126 nM |
| CCn1c(-c2nc3ccc(C(=O)N4CCCC(N)C4)cc3n2C)cc2ccccc21 (stereo not shown) | Nuclear receptor subfamily 1 group I member 2 (NR1I2, Homo sapiens, UniProt O75469) | reporter gene | agonist | luciferase | EC50 | > 50100 nM |
| COc1cc(F)cc2c(N3CCN4c5ccccc5OC[C@@H]4C3)c(C#N)nnc12 (single isomer, unassigned) | GRM8 | calcium signal | positive allosteric modulator | – | EC50 | > 30000 nM |
| COc1ccc2c(c1)C(=O)N(CCN1CCN(c3ccccc3OC)CC1)C2 | DRD4 | ligand displacement | – | radioligand | Ki | 191 nM |
| CC(=O)N[C@@H](Cc1ccccc1)C(=O)N1CCC[C@H]1C(=O)N1CCC[C@H]1C(=O)N1CCC[C@H]1C(=O)N1CCC[C@H]1C(=O)O | Vasodilator-stimulated phosphoprotein (VASP, Homo sapiens, UniProt P50552) | binding | – | fluorescence | Kd | 800000 nM |
| C=CC(=O)N1CCC(C(=O)N(C)CC(=O)N2CCN(c3nc(-c4cnc(N)nc4C(F)F)nc(N4CCOCC4)n3)CC2)CC1 | PIK3CD | binding | – | competition with immobilised ligand | Kd | 2.2 nM |
| Nc1nc2c(ncn2[C@@H]2O[C@H](COP(=O)(O)OP(=O)(O)O)[C@@H](OP(=O)(O)OP(=O)(O)O)[C@H]2O)c(=O)[nH]1 | cmk (Escherichia coli, UniProt P0A6I0) | binding | – | ITC | Kd | 79000 nM |
| COc1ccc(-c2nsc(NC(=O)[C@@H]3C[C@H]3C)c2C)cc1 | GRM8 | calcium signal | agonist | – | EC50 | > 25000 nM |
| Cc1ncsc1-c1ccc(CNC(=O)[C@@H]2C[C@@H](O)CN2C(=O)[C@@H](NC(=O)CCCCCCCCCC(=O)N2CCN(CC[C@H](NC(=O)C3(N)CCN(c4ncnc5[nH]ccc45)CC3)c3ccc(Cl)cc3)CC2)C(C)(C)C)cc1 | RAC-beta serine/threonine-protein kinase (AKT2, Homo sapiens, UniProt P31751) | binding | – | competition with immobilised ligand | Kd | 360 nM |
| CC(C)c1nc2cc(OCCCCN3CCN(c4cccc5c4OCCO5)CC3)ccc2s1 | HTR5A | ligand displacement | – | radioligand | Ki | 330 nM |
| CC1=C(O)C(=O)OC1C (stereo not shown) | OR8D1 (Homo sapiens, UniProt Q8WZ84, del306-308) | cAMP | agonist | luciferase | EC50 | 4500 nM |
| COc1ccccc1N1CCN(CCCCN2CCc3ccccc3C2=O)CC1 | DRD4 | ligand displacement | – | radioligand | Ki | 6 nM |
| Oc1cccc(CCC2=NCCN2Cc2ccccc2)c1 | DRD4 | ligand displacement | – | radioligand | Ki | > 10000 nM |
| Cc1cnc(-c2ccc(-c3ccc(NC(=O)Nc4c(F)cc(F)cc4F)cc3F)c3c2C(=O)NC3)[nH]1 | Tyrosine-protein kinase BTK (BTK, Homo sapiens, UniProt Q06187) | binding | – | competition with immobilised ligand | Kd | 27 nM |
| CCCCN1CCC(COC(=O)c2ccc(N)c(OCF)c2)CC1 | HTR5A | cell-free assay | – | radioligand | Ki | > 10000 nM |
